B1: Osa-1-4 twister ribozyme (parent)
chain: CCGCCUAACACUGCCAAUGCCGGUCCCAAGCCCGGAUAAAAGUGGAGGGGGCGG

Variants of B1 are the subject of this data set. Kind of data set: self-cleavage, relative activity (ratio to wild type); higher = more cleavage; co-transcriptional. In short, it runs like this: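 In vitro transcription at 37 °C for 2 h allowed the twister ribozyme to cleave itself as it was made. Its 54-nucleotide Oryza sativa template had been synthesised with 97 % wild-type base and 1 % of each other base at the 48 positions downstream of the cleavage site. A template-switching oligonucleotide was used for reverse transcription, followed by PCR amplification and deep sequencing. Whether reads carried upstream sequence set the cleavage status, and relative activity is the fraction cleaved normalised to wild type.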
With CCGCCUAACACUGCCAAUGCCGGUCCCAAGCCCGGAUAAAGGUGUAGGGGGCGG, the self-cleavage worked out at 0.09.

For CCGCCUAACACUGCCAAUGCCGGUCCCAAGCCCGGAUAAAGGUGCAGGGGGCGG, the self-cleavage was found to be 0.05.

As for CCGCCUAACACUGCCAAUGCCGGUCCCAAGCCCGGAUAAAGGUGAAGGGGGCGG, the self-cleavage turned out to be 0.09.

CCGCCUAACACUGCCAAUGCCGGUCCCAAGCCCGCAUAAAGGUGGAGGGGGCGG: the self-cleavage was 0.15.

For the variant CCGCCUAACACUGCCAAUGCCGGUCCCAAGCCCGUAUAAAGGUGGAGGGGGCGG, the self-cleavage was 0.51.

In the case of CCGCCUAACACUGCCAAUGCCGGUCCCAAGCCCGAAUAAAGGUGGAGGGGGCGG, the self-cleavage turned out to be 0.57.

On to CCGCCUAACACUGCCAAAGCCGGUCCCAAGCCCGGAUAAAGGUGGAGGGGGCGG, for which the self-cleavage is 0.77.

For the variant CCGCCUAACACUGCCAAUGCCGAUCCCAAGCCCGGAUAAAGGUGGAGGGGGCGG, the self-cleavage is 0.12.

For the variant CCGCCUAACACUGCCAAUGCCGCUCCCAAGCCCGGAUAAAGGUGGAGGGGGCGG, the self-cleavage was found to be 0.07.

With CCGCCUAACACUGCCAAUGCCGUUCCCAAGCCCGGAUAAAGGUGGAGGGGGCGG, the self-cleavage was 0.06.

In the case of CCGCCUAACACUGCCAAUGCCGGUCCCAAGCCCGGAUAAAGGUGGAGGGGUCGG, the self-cleavage is 0.12.

For the variant CCGCCUAACACUGCCAAUGCCGGUCCCAAGCCCGGAUAAAGGUGGAGGGGCCGG, the self-cleavage was 0.09.

With CCGCCUAACACUGCCAAUGCCGGUCCCAAGCCCGGAUAAAGGUGGAGGGGACGG, the self-cleavage stood at 0.41.

In the case of CCGCCUAACACUGCCAAUGCCGGUCCCAAGCCCGGAUAAAGGUGGAUGGGGCGG, the self-cleavage was found to be 0.08.

For the variant CCGCCUAACACUGCCAAUGCCGGUCCCAAGCCCGGAUAAAGGUGGAAGGGGCGG, the self-cleavage was found to be 0.1.

For the variant CCGCCUAACACUGCCAAUGCCGGUCCCAAGCCCGGAUAAAGGUGGACGGGGCGG, the self-cleavage came to 0.07.

On to CCGCCUAACACUGCCAAUGCCGGUCCCAAGCCCGGAUAAAGGUGGAGGCGGCGG, for which the self-cleavage worked out at 0.06.

Consider CCGCCUAACACUGCCAAUGCCGGUCCCAAGCCCGGAUAAAGGUGGAGGUGGCGG, for which the self-cleavage worked out at 0.07.

For CCGCCUAACACUGCCAAUGCCGGUCCCAAGCCCGGAUAAAGGUGGAGGAGGCGG, the self-cleavage was 0.08.

For CCGCCUAACACUGCCAAUGCCGGUCCCAAGCCCGGAUAAAGGUGGAGGGGGCGU, the self-cleavage was 0.82.

Consider CCGCCUAACACUGCCAAUGCCGGUCCCAAGCCCGGAUAAAGGUGGAGGGGGCGC, for which the self-cleavage was 0.8.

With CCGCCUAACACUGCCAAUGCCGGUCCCAAGCCCGGAUAAAGGUGGAGGGGGCGA, the self-cleavage was 0.81.

For the variant CCGCCUAACACUGCCAAUGCCGGUCCCAAGCCCGGAUAAAGGUGGAGGGGGCUG, the self-cleavage turned out to be 0.25.

In the case of CCGCCUAACACUGCCAAUGCCGGUCCCAAGCCCGGAUAAAGGUGGAGGGGGCCG, the self-cleavage is 0.08.

In the case of CCGCCUAACACUGCCAAUGCCGGUCCCAAGCCCGGAUAAAGGUGGAGGGGGCAG, the self-cleavage stood at 0.61.

In the case of CCGCCUAACACUGCCAAUGCCGGUCCCAAGCCCGGAUAAAGGUGGAGGGUGCGG, the self-cleavage is 0.91.

For CCGCCUAACACUGCCAAUGCCGGUCCCAAGCCCGGAUAAAGGUGGAGGGCGCGG, the self-cleavage is 0.77.

With CCGCCUAACACUGCCAAUGCCGGUCCCAAGCCCGGAUAAAGGUGGAGGGAGCGG, the self-cleavage amounted to 0.34.

Turning to CCGCCUAACACUGCCAAUGCCGGUCCCAAGCCCGGAUAAAGGUUGAGGGGGCGG, the self-cleavage worked out at 0.31.

Consider CCGCCUAACACUGCCAAUGCCGGUCCCAAGCCCGGAUAAAGGUAGAGGGGGCGG, for which the self-cleavage was found to be 0.14.

As to CCGCCUAACACUGCCAAUGCCGGUCCCAAGCCCGGAUAAAGGUCGAGGGGGCGG, the self-cleavage was determined as 0.39.

As for CCGCCUAACACUGCCAAUGCCGGUCCCAAGCCCGGAUAAAGGUGGAGUGGGCGG, the self-cleavage was 0.05.

CCGCCUAACACUGCCAAUGCCGGUCCCAAGCCCGGAUAAAGGUGGAGAGGGCGG: the self-cleavage came to 0.08.

Take CCGCCUAACACUGCCAAUGCCGGUCCCAAGCCCGGAUAAAGGUGGAGCGGGCGG: the self-cleavage is 0.08.

With CCGCCUAACACUGCCAAUGCCCGUCCCAAGCCCGGAUAAAGGUGGAGGGGGCGG, the self-cleavage stood at 0.05.

For the variant CCGCCUAACACUGCCAAUGCCAGUCCCAAGCCCGGAUAAAGGUGGAGGGGGCGG, the self-cleavage is 0.48.

Regarding CCGCCUAACACUGCCAAUGCCUGUCCCAAGCCCGGAUAAAGGUGGAGGGGGCGG, the self-cleavage was 0.27.

For the variant CCGCCUAACACUGCCAAUGCCGGUCCCAACCCCGGAUAAAGGUGGAGGGGGCGG, the self-cleavage is 0.05.

Take CCGCCUAACACUGCCAAUGCCGGUCCCAAACCCGGAUAAAGGUGGAGGGGGCGG: the self-cleavage amounted to 0.05.

Turning to CCGCCUAACACUGCCAAUGCCGGUCCCAAUCCCGGAUAAAGGUGGAGGGGGCGG, the self-cleavage was determined as 0.05.

Regarding CCGCCUAACACUGCCAAUGCCGGUCCCAAGCCCGGAUAAAGUUGGAGGGGGCGG, the self-cleavage came out at 0.44.

For CCGCCUAACACUGCCAAUGCCGGUCCCAAGCCCGGAUAAAGCUGGAGGGGGCGG, the self-cleavage is 0.37.

As to CCGCCUAACACUGCCAAUGCCGGUCCCAAGCCCGGAUAAAGAUGGAGGGGGCGG, the self-cleavage turned out to be 0.72.

As to CCGCCUAACACUGCCAAUGCCGGUCCCAAGCCCCGAUAAAGGUGGAGGGGGCGG, the self-cleavage turned out to be 0.16.

Take CCGCCUAACACUGCCAAUGCCGGUCCCAAGCCCUGAUAAAGGUGGAGGGGGCGG: the self-cleavage stood at 0.18.

With CCGCCUAACACUGCCAAUGCCGGUCCCAAGCCCAGAUAAAGGUGGAGGGGGCGG, the self-cleavage worked out at 0.41.

CCGCCUAACACCGCCAAUGCCGGUCCCAAGCCCGGAUAAAGGUGGAGGGGGCGG: the self-cleavage is 0.78.

Turning to CCGCCUAACACGGCCAAUGCCGGUCCCAAGCCCGGAUAAAGGUGGAGGGGGCGG, the self-cleavage came to 0.21.

For CCGCCUAACACAGCCAAUGCCGGUCCCAAGCCCGGAUAAAGGUGGAGGGGGCGG, the self-cleavage was found to be 0.87.

(Values after the RNAGym collection of RNA variant scans (doi:10.1002/anie.201605470).)
